TAAR1 agonist = agonists of human TAAR1; Q96RJ0; 360,000 tested, 0.99% active; CHO RD-HGA16 TAAR1, Fluo-8 calcium fluorescence; vehicle wells 0%, saturating PEA agonist 100%; AID 624467; activation, % at 3 µM;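 active means activation above the mean activation of all test compounds in the run plus 3 SD, cut at about 38% in these data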
Target sequence (Q96RJ0 whole entry, looked up): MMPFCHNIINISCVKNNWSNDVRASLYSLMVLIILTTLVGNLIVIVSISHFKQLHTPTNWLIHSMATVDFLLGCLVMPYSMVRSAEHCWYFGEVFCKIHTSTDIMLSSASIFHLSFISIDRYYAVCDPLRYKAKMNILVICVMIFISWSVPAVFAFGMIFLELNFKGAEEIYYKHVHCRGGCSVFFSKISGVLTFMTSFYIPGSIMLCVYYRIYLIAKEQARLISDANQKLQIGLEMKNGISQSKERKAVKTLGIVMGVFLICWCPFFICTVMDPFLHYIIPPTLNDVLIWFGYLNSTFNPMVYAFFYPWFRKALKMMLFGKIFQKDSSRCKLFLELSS
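System: CHO-derived RD-HGA16 cells with stable Gα16 and human TAAR1 / Times: 17-24 h plating, Fluo-8 75 min 37 °C, 30 min RT / Technique: calcium-sensitive Fluo-8 signal, excitation 470-495, emission 515-575 nm / Measure: % activation relative to PEA EC100 response / Benchmarks: DMSO and PEA EC100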
CHO parental Ca = counter-screen: ATP calcium response change in parental CHO cells. parental CHO-K1, ATP-induced calcium, Fluo-8 fluorescence. inhibition, % at 5.6 µM. 330,000 tested, 0.63% active. AID 463079;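 active means inhibition above that plate's mean sample inhibition plus 3 SD, cut at about 26% in these data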;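 further: 0% = ATP-challenged DMSO wells and 100% = DMSO wells without ATP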
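Assay system – parental CHO cells · Reagent – ATP stimulus · Detection – intracellular calcium via Fluo-8 no-wash fluorescent dye · Evaluation – percent inhibition of ATP-evoked calcium rise, normalized to controls · Controls – ATP wells versus no-ATP DMSO wells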
GPR7 antag = human neuropeptides B/W receptor 1 antagonism; inhibition, % at 4.4 µM; 290,000 tested, 1.1% active; P48145; GPR7-expressing cells, fluorescence antagonist assay; AID 1861; in the data active means inhibition above about 16%, passing the limit was not always enough;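 further: cells stimulated with the agonist NPW; 0% = agonist with vehicle and 100% = vehicle without agonist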
Target sequence (P48145 whole entry, looked up): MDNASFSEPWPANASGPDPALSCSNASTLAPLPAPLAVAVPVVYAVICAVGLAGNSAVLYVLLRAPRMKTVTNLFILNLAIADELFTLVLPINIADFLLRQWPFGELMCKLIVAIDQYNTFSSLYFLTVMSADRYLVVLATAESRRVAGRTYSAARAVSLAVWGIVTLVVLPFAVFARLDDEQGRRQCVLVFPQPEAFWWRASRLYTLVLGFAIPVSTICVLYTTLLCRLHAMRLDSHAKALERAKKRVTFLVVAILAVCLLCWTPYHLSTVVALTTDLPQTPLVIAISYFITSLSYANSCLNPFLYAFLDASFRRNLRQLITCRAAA
TAAR1 antag = antagonists of human TAAR1; 360,000 tested, 1.5% active; Q96RJ0; AID 624466; CHO RD-HGA16 TAAR1, Fluo-8 calcium fluorescence, antagonist; inhibition, % at 3 µM;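 active means inhibition above a per-plate cutoff, the mean inhibition of test compounds on that plate plus 3 SD, cut at about 49% in these data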;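 further: 0% = DMSO plus EC80 beta-PEA response and 100% = DMSO alone without agonist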
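Material: RD-HGA16 CHO cells with stable hTAAR1 and Gα16; Dosing: single nominal final test compound concentration of 3 µM; Schedule: seeding 17-24 h prior, 75-min 37 °C, 30-min RT dye loading; Detection: kinetic Fluo-8 calcium fluorescence measurement; Measure: % inhibition from peak post-agonist over basal fluorescence ratio; Benchmarks: vehicle and agonist controls.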
OX1R antag-1 = OX1R (human) antagonism; OX1R-expressing cells, FRET antagonist read-out; 330,000 tested, 1.8% active; O43613; inhibition, % at 6.6 µM; in the data active means inhibition mostly above about 38%, no sharp cut-off; inactive means mostly below about 40%;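 further: 0% = agonist challenge alone and 100% = reference antagonist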
OX1R antag-2 = antagonists of human orexin 1 receptor; AID 434989; CHO/OX1R cells, Fluo-8 calcium fluorescence, orexin A; 330,000 tested, 0.43% active; inhibition, % at 5 µM; O43613;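 active means inhibition above its plate's threshold, mean inhibition of all tested compounds on the plate plus 3 SD, cut at about 37% in these data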;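 further: 0% = orexin A challenge wells and 100% = SB-334867-A antagonist wells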
* = called active by the depositor; nt = no result shown. Sampled rows, rich in hits. Any-hit rate of the full collection: about 4.5%.

SMILES	TAAR1 agonist	CHO parental Ca	GPR7 antag	TAAR1 antag	OX1R antag-1	OX1R antag-2
CCN(CC)c1nc2c(c(=O)n(C)c(=O)n2C)n1CCCc1ccccc1	25	-7	3	-7	7	-28
O=C(NCc1ccccc1C(F)(F)F)C1CCC(=O)N(CCCc2ccccc2)C1 (stereo not drawn)	1	-15	6	-4	-2	-19
COc1ccnc(Oc2ccccc2)c1C(=O)N/C=N/OCc1ccc(F)cc1Cl	24	-7	-2	61*	33	-11
CC(NC(=O)Nc1ccc(Cl)c(Cl)c1)C(c1ccccc1)N1CCOCC1 (stereo not drawn)	57*	1	-6	9	-10	-21
Cc1nn(CC(=O)Nc2c(C)n(C)n(-c3ccccc3)c2=O)c(C)c1[N+](=O)[O-]	4	-8	6	-8	11	-7
O=C(NCc1ccccc1)c1cccc(COc2cc(Cl)ccc2Cl)c1	6	-21	-9	5	48	-25
Cn1nc(C(F)(F)F)c(CO)c1Sc1ccc(F)cc1	8	29*	1	-5	15	-2
COc1ccc(CCNC(=O)COC(=O)c2ccc(Br)o2)cc1	2	-1	-1	9	18	-8
Cc1cc(C(=O)CSc2nc3ccccc3c(=O)n2C)c(C)n1CC1CCCO1 (stereo not drawn)	nt	nt	11	nt	nt	nt
Cc1ccccc1NS(=O)(=O)c1cccc(-c2nnc(-c3ccccc3)o2)c1	4	-16	0	11	40*	-11
CCOC(=O)c1c(C)[nH]c(C)c1C(=O)COC(=O)c1cc2ccccc2cc1O	3	-14	0	34	72*	0
c1ccc(CN(Cc2cccs2)C(c2cccs2)c2nnnn2C2CCCC2)cc1 (stereo not drawn)	2	34*	-14	-1	9	-26
CC(NC(=O)c1cc(S(=O)(=O)N2CCOCC2)cn1C)c1ccccc1 (stereo not drawn)	1	-5	1	-10	2	-5
Cc1noc(C)c1CSCC(=O)Oc1ccc(N(C)S(=O)(=O)c2ccc(Cl)cc2)cc1	5	12	nt	53*	19	0
COc1cccc(CNC(=O)CN(c2cc(C)cc(C)c2)S(=O)(=O)c2c(C)noc2C)c1	2	-25	-19	-1	46*	-18
C=CC[C@@H](Cc1ccc(F)cc1)C(=O)OC[C@@H]1CCCN1C(=O)[C@H](CC=C)CC(=O)N[C@H](CO)Cc1ccccc1	12	34	nt	2	64*	101*
CCOC(=O)C1CCN(C(=O)c2c(C)oc3c2C(=O)c2ccccc2C3=O)CC1	2	-18	-14	26	70*	-33
CC(=O)N1CCc2c(sc(NC(=O)C3CCCN3S(=O)(=O)c3cccs3)c2C(N)=O)C1 (stereo not drawn)	2	-14	nt	-4	39*	-5
CCN(CC)c1ccc(/C=N/NC(=O)Nc2ccccc2)cc1	17	-21	-28	14	6	-31
NC(=O)CC1NC(=O)c2cc([N+](=O)[O-])cc(I)c2OCCC(C(N)=O)NC(=O)[C@@H]2CCCN2C1=O (stereo partly drawn)	0	-11	-7	1	61*	-15
Cc1ccccc1Nc1nc(N)nc(CSc2nnc3sc4ccccc4n23)n1	12	2	-12	2	2	-18
CCc1ccc(CNC(=O)C2CCCN(S(=O)(=O)N(CC)c3ccccc3)C2)cc1 (stereo not drawn)	-3	-20	1	2	-6	-30
CNc1ccc2c3c(cccc13)C(=O)N(C)C2=O	157*	79*	27	42	9	88*
N#Cc1c(-c2ccco2)cc(-c2ccccn2)nc1N	2	-15	1	10	73*	4
COc1ccc(C(=O)OCC(=O)NC(=O)NC2CCCC2)cc1[N+](=O)[O-]	3	-6	nt	4	7	-10
SMILES	TAAR1 agonist	CHO parental Ca	GPR7 antag	TAAR1 antag	OX1R antag-1	OX1R antag-2
CN(Cc1c(F)cccc1Cl)C(=O)c1cccc(S(=O)(=O)N2CCN(Cc3ccccc3)CC2)c1	9	nt	nt	21	nt	nt
O=C(NN1c2ccccc2CCc2ccccc21)c1ccccc1Br	-2	4	3	-4	66*	13
Cn1c(N)c(C(=O)COC(=O)c2ccccc2C(=O)c2ccc(Cl)c([N+](=O)[O-])c2)c(=O)n(C)c1=O	nt	-2	nt	nt	36*	12
O=C1C(NS(=O)(=O)c2ccc(Br)cc2)=C(N2CCCCC2)C(=O)c2ccccc21	-4	-29	-19	-23	53*	-34
O=C(O)c1cccc(NC(=S)N/N=C/c2ccccc2OCc2cccc(Br)c2)c1	-1	nt	8	-12	nt	nt
Cc1ccc(-c2nn(-c3ccccc3)cc2/C=C/C(=O)OCC(=O)NC2CC2)o1	17	83*	0	33	46	77*
O=C(c1cc(C2CC2)nn1-c1ccccc1)N1CCN(S(=O)(=O)c2c(F)cccc2F)CC1	-1	-14	nt	12	6	-13
CC1Cc2cc(-c3csc(NC(=O)Cc4ccccc4)n3)ccc2N1S(C)(=O)=O (stereo not drawn)	8	-6	16	54*	18	3
Cc1ccc2nc(-c3ccccc3)cc(C(=O)NNC(=O)c3csc(N4CCOCC4)n3)c2c1	17	-14	nt	57*	8	-25
CCOC(=O)C1=CCC(c2ccccc2)N(S(C)(=O)=O)C1 (stereo not drawn)	4	nt	nt	-9	nt	nt
CC1(Cc2ccccc2Cl)C(=O)Nc2cc(-c3ccccc3Cl)ccc21 (stereo not drawn)	2	nt	nt	51*	nt	nt
COCCN(C(=O)COC(=O)CCC(=O)c1ccc(Cl)cc1)c1c(N)n(Cc2ccccc2)c(=O)[nH]c1=O	1	-12	-11	-20	9	-9
COC(=O)c1ccc(OC(=O)CN2C(=O)c3ccccc3C2=O)cc1	8	3	-4	-9	12	1
O=c1oc2c3c4c(cc2c2c1CCC2)OCCN4CCC3	0	-13	-7	-1	59*	-6
COCC(=O)NC1CCN(CC(=O)Nc2ccccc2[N+](=O)[O-])CC1	2	-7	-7	-12	31	-6
CC(C)OC(=O)NCCOC(=O)Nc1ccccc1Cl	11	4	-11	-19	9	-10
CCc1nc(CN(C)C(=O)C2CCC(=O)N(CCc3cccc(F)c3)C2)no1 (stereo not drawn)	3	-1	-9	-26	9	-14
COc1cc(/C=N/NC(=O)NC23CC4CC(CC(C4)C2)C3)ccc1OCC(N)=O	28	2	-11	58*	0	-22
CON(C)C(=O)[C@H]1C[C@@H]2[C@H](C[C@@H](c3ccccc3)[C@H]1C)N(c1ccc(F)cc1)C(=O)N2CCCOc1ccccc1	0	nt	nt	3	nt	nt
CC(=O)c1cccc(NCC(=O)Nc2cc(S(=O)(=O)N3CCCCC3)ccc2C)c1	2	0	-17	-10	-5	-12
C[C@@H]1CN(c2ccc(N3CCNC[C@@H]3C)cc2C#N)CCN1Cc1ccccc1	4	nt	nt	-1	nt	nt
CN(C)CCCN(C(=O)c1ccc2c(c1)CCCC2)c1nc2ccc(F)cc2s1	25	-2	3	2	20	-2
O=[N+]([O-])c1cnc(Sc2ccncn2)s1	3	24	4	-20	72*	18
O=C(C1CCC(CNS(=O)(=O)c2cccc3nsnc23)CC1)N1CC=C(c2ccccc2)CC1 (stereo not drawn)	-1	19	-7	-18	15	-11

Screening data: PubChem, The Scripps Research Institute Molecular Screening Center
